Columns and labels:
OVCAR-5 = experiment: Cytotoxicity against human OVCAR5 cells assessed as cell growth at 80 nM by sulforhodamine B assay relative to control; type: functional; settings: read-out: Activity
PC-3 = experiment: Cytotoxicity against human PC3 cells assessed as cell growth at 8 nM by sulforhodamine B assay relative to control; type: functional; settings: read-out: Activity
BT-549 [1] = experiment: Cytotoxicity against human BT549 cells by sulforhodamine B assay; type: functional
In short: (§1)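 Run at NCI in the DTP 60-cell-line human tumor panel by standard procedure. Compounds were first screened at a single concentration, then tested at five tenfold-spaced concentrations. GI50 is the concentration reducing treated-cell growth to half that of untreated controls; TGI is the concentration completely halting growth.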

MDA-MB-231 = experiment: Cytotoxicity against human MDA-MB-231 cells assessed as cell growth at 80 nM by sulforhodamine B assay relative to control; type: functional; settings: read-out: Activity
HOP-62 = experiment: Cytotoxicity against human HOP62 cells assessed as cell growth at 80 nM by sulforhodamine B assay relative to control; type: functional; settings: read-out: Activity
A498 [2] = experiment: Cytotoxicity against human A498 cells assessed as cell growth at 8 uM by sulforhodamine B assay relative to control; type: functional; settings: read-out: Activity; in short: as §1
UACC-62 = experiment: Cytotoxicity against human UACC62 cells assessed as cell growth at 80 uM by sulforhodamine B assay relative to control; type: functional; settings: read-out: Activity
A498 [3] = experiment: Cytotoxicity against human A498 cells assessed as cell growth at 80 nM by sulforhodamine B assay relative to control; type: functional; settings: read-out: Activity; in short: as §1
KM12 = experiment: Cytotoxicity against human KM12 cells assessed as cell growth at 80 nM by sulforhodamine B assay relative to control; type: functional; settings: read-out: Activity
SF-539 = experiment: Cytotoxicity against human SF539 cells assessed as cell growth at 80 nM by sulforhodamine B assay relative to control; type: functional; settings: read-out: Activity
UO-31 = experiment: Cytotoxicity against human UO31 cells assessed as cell growth at 80 uM by sulforhodamine B assay relative to control; type: functional; settings: read-out: Activity
SW-620 [4] = experiment: Cytotoxicity against human SW620 cells assessed as cell growth at 80 nM by sulforhodamine B assay relative to control; type: functional; settings: read-out: Activity
OVCAR-3 = experiment: Cytotoxicity against human OVCAR3 cells assessed as cell growth at 80 uM by sulforhodamine B assay relative to control; type: functional; settings: read-out: Activity
Mus musculus = experiment: Acute toxicity in athymic nude mouse assessed as mortality at 12.5 mg/kg, […]; type: organism-based; parameters: dose 12.5 mg/kg, route intraperitoneal; settings: in vivo, ip, 576 h
T47D = experiment: Cytotoxicity against human T47D cells assessed as cell growth at 80 nM by sulforhodamine B assay relative to control; type: functional; settings: read-out: Activity
HT-29 [5] = experiment: Cytotoxicity against human HT-29 cells assessed as cell growth at 8 nM by sulforhodamine B assay relative to control; type: functional; settings: read-out: Activity
OVCAR-8 [6] = experiment: Cytotoxicity against human OVCAR8 cells assessed as cell growth at 8 uM by sulforhodamine B assay relative to control; type: functional; settings: read-out: Activity
NCI-H226 = experiment: Cytotoxicity against human NCI-H226 cells assessed as cell growth at 800 nM by sulforhodamine B assay relative to control; type: functional; settings: read-out: Activity
SK-MEL-28 = experiment: Cytotoxicity against human SK-MEL-28 cells by sulforhodamine B assay; type: functional
In short: (§2)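 NCI Developmental Therapeutics Program 60-cell-line human tumor panel screen, run at NCI. A single-concentration pre-screen was followed by a five-concentration dose-response in 10-fold steps. GI50 is the concentration that reduces growth of treated cells to half that of untreated control cells. TGI is the concentration that completely halts growth.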

NCI-H322M [7] = experiment: Cytotoxicity against human NCI-H322M cells assessed as cell growth at 800 nM by sulforhodamine B assay relative to control; type: functional; settings: read-out: Activity
HOP-92 = experiment: Cytotoxicity against human HOP92 cells assessed as cell growth at 8 nM by sulforhodamine B assay relative to control; type: functional; settings: read-out: Activity
HT-29 [8] = experiment: Cytotoxicity against human HT-29 cells assessed as cell growth at 8 uM by sulforhodamine B assay relative to control; type: functional; settings: read-out: Activity
NCI-H322M [9] = experiment: Cytotoxicity against human NCI-H322M cells assessed as cell growth at 80 uM by sulforhodamine B assay relative to control; type: functional; settings: read-out: Activity
SNB-75 = experiment: Cytotoxicity against human SNB75 cells assessed as cell growth at 80 uM by sulforhodamine B assay relative to control; type: functional; settings: read-out: Activity
Hs-578T [10] = experiment: Cytotoxicity against human Hs578T cells by sulforhodamine B assay; type: functional; in short: as §2
HCT-15 = experiment: Cytotoxicity against human HCT15 cells assessed as cell growth at 800 nM by sulforhodamine B assay relative to control; type: functional; settings: read-out: Activity
HCC 2998 [11] = experiment: Cytotoxicity against human HCC2998 cells assessed as cell growth at 8 nM by sulforhodamine B assay relative to control; type: functional; settings: read-out: Activity
HCC 2998 [12] = experiment: Cytotoxicity against human HCC2998 cells assessed as cell growth at 80 nM by sulforhodamine B assay relative to control; type: functional; settings: read-out: Activity
SN12C [13] = experiment: Cytotoxicity against human SN12C cells assessed as cell growth at 800 nM by sulforhodamine B assay relative to control; type: functional; settings: read-out: Activity
TK-10 = experiment: Cytotoxicity against human TK10 cells assessed as cell growth at 800 nM by sulforhodamine B assay relative to control; type: functional; settings: read-out: Activity
A549 = experiment: Cytotoxicity against human A549 cells assessed as cell growth at 80 nM by sulforhodamine B assay relative to control; type: functional; settings: read-out: Activity; in short: as §1
BT-549 [14] = experiment: Cytotoxicity against human BT549 cells assessed as cell growth at 80 uM by sulforhodamine B assay relative to control; type: functional; settings: read-out: Activity; in short: as §1
ACHN [15] = experiment: Cytotoxicity against human ACHN cells by sulforhodamine B assay; type: functional; in short: as §1
U-251 = experiment: Cytotoxicity against human U251 cells assessed as cell growth at 80 uM by sulforhodamine B assay relative to control; type: functional; settings: read-out: Activity
Hs-578T [16] = experiment: Cytotoxicity against human Hs578T cells assessed as cell growth at 80 uM by sulforhodamine B assay relative to control; type: functional; settings: read-out: Activity
NCI-H460 = experiment: Cytotoxicity against human NCI-H460 cells by sulforhodamine B assay; type: functional; in short: as §2
SN12C [17] = experiment: Cytotoxicity against human SN12C cells assessed as cell growth at 8 nM by sulforhodamine B assay relative to control; type: functional; settings: read-out: Activity
NCI/ADR-RES = experiment: Cytotoxicity against human NCI/ADR-RES cells by sulforhodamine B assay; type: functional; in short: as §2
Malme-3M = experiment: Cytotoxicity against human MALME-3M cells assessed as cell growth at 80 nM by sulforhodamine B assay relative to control; type: functional; settings: read-out: Activity
ACHN [18] = experiment: Cytotoxicity against human ACHN cells assessed as cell growth at 800 nM by sulforhodamine B assay relative to control; type: functional; settings: read-out: Activity; in short: as §1
SW-620 [19] = experiment: Cytotoxicity against human SW620 cells assessed as cell growth at 8 uM by sulforhodamine B assay relative to control; type: functional; settings: read-out: Activity
OVCAR-8 [20] = experiment: Cytotoxicity against human OVCAR8 cells assessed as cell growth at 80 nM by sulforhodamine B assay relative to control; type: functional; settings: read-out: Activity

**Q.** What does the source list for C/C=C1\NC(=O)[C@H](Cc2ccccc2)NC(=O)[C@@H](C(C)C)NC(=O)[C@@H]([C@@H](C)CC)NC(=O)[C@H](NC(=O)[C@H](NC(=O)[C@H](CCCNCc2ccc(F)c(C)c2)NC(=O)[C@H]2CCCN2C(=O)[C@H](NC(=O)[C@@H](NC(=O)[C@@H](NC(=O)[C@H](NC(=O)CCCC(C)C)C(C)C)[C@@H](C)O)C(C)C)C(C)C)[C@@H](C)CC)[C@@H](C)OC(=O)[C@H](C(C)C)NC1=O?
**A.** growth at 0.08 µM (OVCAR-5): 96%; growth at 0.008 µM (PC-3): 109%; GI50 (BT-549 [1]): 1230 nM; LC50 (BT-549 [1]): 4570 nM; TGI (BT-549 [1]; read-out: pTGI (converted)): 2340 nM; growth at 0.08 µM (MDA-MB-231): 98%; growth at 0.08 µM (HOP-62): 102%; growth at 8 µM (A498 [2]): -92%; growth at 80 µM (UACC-62): -91%; growth at 0.08 µM (A498 [3]): 108%; growth at 0.08 µM (KM12): 98%; growth at 0.08 µM (SF-539): 104%; growth at 80 µM (UO-31): -11%; growth at 0.08 µM (SW-620 [4]): 97%; growth at 80 µM (OVCAR-3): -90%; Activity (Mus musculus): Non-toxic; growth at 0.08 µM (T47D): 90%; growth at 0.008 µM (HT-29 [5]): 100%; growth at 8 µM (OVCAR-8 [6]): -14%; growth at 0.8 µM (NCI-H226): 98%; GI50 (SK-MEL-28): 1100 nM; growth at 0.8 µM (NCI-H322M [7]): -90%; growth at 0.008 µM (HOP-92): 104%; growth at 8 µM (HT-29 [8]): -62%; growth at 80 µM (NCI-H322M [9]): -94%; growth at 80 µM (SNB-75): -19%; LC50 (Hs-578T [10]): > 75900 nM; GI50 (Hs-578T [10]; read-out: GI50): 217 nM; TGI (Hs-578T [10]; read-out: TGI): 665 nM; GI50 (Hs-578T [10]; read-out: pGI50 (converted)): 219 nM; TGI (Hs-578T [10]; read-out: pTGI (converted)): 661 nM; growth at 0.8 µM (HCT-15): -35%; growth at 0.008 µM (HCC 2998 [11]): 108%; growth at 0.08 µM (HCC 2998 [12]): 105%; growth at 0.8 µM (SN12C [13]): 87%; growth at 0.8 µM (TK-10): 101%; growth at 0.08 µM (A549): 98%; growth at 80 µM (BT-549 [14]): -58%; LC50 (ACHN [15]): 4070 nM; GI50 (ACHN [15]; read-out: GI50): 1120 nM; TGI (ACHN [15]; read-out: TGI): 2140 nM; GI50 (ACHN [15]; read-out: pGI50 (converted)): 1120 nM; TGI (ACHN [15]; read-out: pTGI (converted)): 2140 nM; growth at 80 µM (U-251): -89%; growth at 80 µM (Hs-578T [16]): -30%; GI50 (NCI-H460): 1510 nM; growth at 0.008 µM (SN12C [17]): 89%; GI50 (NCI/ADR-RES): 1320 nM; LC50 (NCI/ADR-RES): 5250 nM; TGI (NCI/ADR-RES; read-out: pTGI (converted)): 2630 nM; growth at 0.08 µM (Malme-3M): 118%; growth at 0.8 µM (ACHN [18]): 81%; growth at 8 µM (SW-620 [19]): -100%; growth at 0.08 µM (OVCAR-8 [20]): 103%
